Measurements reported in ChEMBL document CHEMBL6134765, “Rapid identification of novel indolylarylsulfone derivatives as potent HIV-1 NNRTIs via miniaturized CuAAC click-chemistry-based combinatorial libraries” (RSC Med Chem, 2025).

Tests used:
[1] = test system: Human immunodeficiency virus 1; test: Antiviral activity against HIV-1 harboring K103N mutant infected in human MT4 cells assessed as inhibition of virus induced cytotoxicity incubated for 5 days by spectrophometry based MTT assay; assay type: functional, organism-based; conditions: Human immunodeficiency virus 1, MT4, 120 h
Summary of the method: (§1)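 MT-4 cells (from Dr. N. Yamamoto, Yamaguchi University) infected with single-mutant (L100I, K103N, Y181C, Y188L, E138K) or double-mutant (F227L/V106A; RES056 = K103N/Y181C) HIV-1 strains. Protection against virus-induced cytotoxicity was read by the MTT method. EC50 is the concentration giving 50% protection of the cell cultures.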

[2] = test system: Human immunodeficiency virus 1; test: Antiviral activity against HIV-1 harboring L100I mutant infected in human MT4 cells assessed as inhibition of virus induced cytotoxicity incubated for 5 days by spectrophometry based MTT assay; assay type: functional, organism-based; conditions: Human immunodeficiency virus 1, MT4, 120 h; summary of the method: as §1
[3] = test system: Human immunodeficiency virus 1; test: Antiviral activity against HIV-1 harboring Y188L mutant infected in human MT4 cells assessed as inhibition of virus induced cytotoxicity incubated for 5 days by spectrophometry based MTT assay; assay type: functional, organism-based; conditions: Human immunodeficiency virus 1, MT4, 120 h; summary of the method: as §1
[4] = test system: Human immunodeficiency virus 1; test: Antiviral activity against HIV-1 harboring Y181C mutant infected in human MT4 cells assessed as inhibition of virus induced cytotoxicity incubated for 5 days by spectrophometry based MTT assay; assay type: functional, organism-based; conditions: Human immunodeficiency virus 1, MT4, 120 h; summary of the method: as §1
[5] = test system: Human immunodeficiency virus 1; test: Antiviral activity against wild-type HIV-1 IIIB infected in human MT4 cells incubated for 5 days by spectrophometry based MTT assay; assay type: functional, organism-based; conditions: Human immunodeficiency virus 1, IIIB, MT4, 120 h
Summary of the method: (§2)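 MTT protection assay in MT-4 cells infected with HIV-1 IIIB or HIV-2 ROD. EC50 is the compound concentration giving 50% protection of the cultures against virus-induced cytotoxicity.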

[6] = test system: Human immunodeficiency virus 1; test: Antiviral activity against HIV-1 harboring F227L/V106A double mutant infected in human MT4 cells assessed as inhibition of virus induced cytotoxicity incubated for 5 days by spectrophometry based MTT assay; assay type: functional, organism-based; conditions: Human immunodeficiency virus 1, MT4, 120 h; summary of the method: as §1
[7] = test system: Human immunodeficiency virus 1; test: Antiviral activity against HIV-1 harboring RES056 mutant infected in human MT4 cells assessed as inhibition of virus induced cytotoxicity incubated for 5 days by spectrophometry based MTT assay; assay type: functional, organism-based; conditions: Human immunodeficiency virus 1, MT4, 120 h; summary of the method: as §1
[8] = Cytotoxicity against human MT4 cells assessed as reduction in cell viability incubated for 5 days by MTT assay; assay type: toxicity, cell-based; conditions: time 5 day
Summary of the method: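 Mock-infected MT-4 cultures were read by MTT for cell viability. CC50 is the concentration that reduces viability by 50%.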

[9] = test system: Human immunodeficiency virus 1; test: Antiviral activity against HIV-1 harboring E138K mutant infected in human MT4 cells assessed as inhibition of virus induced cytotoxicity incubated for 5 days by spectrophometry based MTT assay; assay type: functional, organism-based; conditions: Human immunodeficiency virus 1, MT4, 120 h; summary of the method: as §1
[10] = Selectivity index, ratio of CC50 for cytotoxicity against human MT4 cells to EC50 for antiviral activity against wild-type HIV-1 IIIB infected in human MT4 cells; assay type: toxicity, cell-based; conditions: read-out: Ratio CC50/EC50
Summary of the method: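 Selectivity index is calculated as CC50 (mock-infected MT-4, MTT) divided by EC50 (HIV-1 IIIB protection of MT-4, MTT).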

[11] = target: Human immunodeficiency virus type 1 reverse transcriptase (Human immunodeficiency virus 1) (UniProt Q72547); test: Inhibition of recombinant HIV-1 reverse transcriptase at 0.66 mM incubated for 1 hr by ELISA relative to control
Summary of the method: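 Each library compound was tested directly as the crude click mixture (diluted in DMSO to 2 mM per well) against HIV-1 RT at 0.66 mM, using an ELISA-based RT kit following the kit protocol. Blank controls held DMSO, TBTA, CuSO4·5H2O and sodium ascorbate. Inhibition is expressed as a percentage.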

[12] = test system: Human immunodeficiency virus 2; test: Antiviral activity against HIV-2 ROD infected in human MT4 cells incubated for 5 days by spectrophotometry based MTT assay; assay type: functional, organism-based; conditions: Human immunodeficiency virus 2, ROD, MT4, 120 h; summary of the method: as §2

| Structure (SMILES) | EC50 [1] [nM] | EC50 [2] [nM] | EC50 [3] [nM] | EC50 [4] [nM] | EC50 [5] [nM] | EC50 [6] [nM] | EC50 [7] [nM] | CC50 at 120 h [8] [nM] | EC50 [9] [nM] | selectivity ratio [10] | inhibition [11] [%] | EC50 [12] [nM] |
| --- | --- | --- | --- | --- | --- | --- | --- | --- | --- | --- | --- | --- |
| COC(=O)Cn1cc(CNC(=O)c2[nH]c3ccc(Cl)cc3c2S(=O)(=O)c2cc(C)cc(C)c2)nn1 | 140 | 220 | 11700 | 800 | 45 | 1070 | > 6460 | 6460 | 170 | 143 | > 85 | > 6460 |
| Cc1cc(C)cc(S(=O)(=O)c2c(C(=O)NCc3cn(CSc4ccccc4)nn3)[nH]c3ccc(Cl)cc23)c1 | 240 | 150 | 15800 | 670 | 40 | 810 | > 221000 | > 221000 | 180 | > 5510 | > 85 | > 221000 |
| CCOC(=O)Cn1cc(CNC(=O)c2[nH]c3ccc(Cl)cc3c2S(=O)(=O)c2cc(C)cc(C)c2)nn1 | 340 | 170 | 33400 | 630 | 32 | 1700 | 204000 | > 236000 | 100 | > 7330 | > 85 | 226000 |
| Cc1cc(C)cc(S(=O)(=O)c2c(C(=O)NCc3cn(CC(=O)Nc4ccc(C(F)(F)F)cc4)nn3)[nH]c3ccc(Cl)cc23)c1 | 1720 | 590 | 400 | > 7410 | 110 | > 17000 | > 17000 | 17000 | 2220 | 148 | > 85 | > 17000 |
| Cc1cc(C)cc(S(=O)(=O)c2c(C(=O)NCc3cn(CC(=O)Nc4ccc(F)cc4)nn3)[nH]c3ccc(Cl)cc23)c1 | 2780 | 530 | 14100 | 1070 | 87 | 5090 | > 16200 | 16200 | 560 | 188 | > 85 | > 16200 |
